In brackets after ≈: the same amount, converted by molar mass. Activity calls are given as the source filed them. The rule behind the calls is not given here.
Key:
Vero 76 = assay: Cytotoxicity against African green monkey Vero 76 assessed as reduction in cell viability measured after 72 hrs; type: cell-based; settings: chlorocebus sabaeus, vero 76, 72 h
How it was run: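 Uninfected Vero 76 cells were exposed to compound, and viability was assessed 72 h post-treatment.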

[1] = tested on: Venezuelan equine encephalitis virus; assay: Antiviral activity against Venezuelan equine encephalitis virus infected in African green monkey Vero 76 cells assessed as virus induced cytopathic effect measured after 48 hrs; type: functional, organism-based; settings: Vero 76, 48 h
[2] = tested on: Eastern equine encephalitis virus; assay: Antiviral activity against eastern equine encephalitis virus infected in African green monkey Vero 76 cells assessed as virus induced cytopathic effect measured after 48 hrs; type: functional, organism-based; settings: Vero 76, 48 h
[3] = tested on: Venezuelan equine encephalitis virus; assay: Antiviral activity against Venezuelan equine encephalitis virus co-culture with brain Primary neuron cells HNC001 as reduction on virus titre at 5 uM in Vero 76 cells measured after 18 hrs by TCID50-MTT assay; type: functional, organism-based
[4] = tested on: Eastern equine encephalitis virus; assay: Antiviral activity against Eastern equine encephalitis virus co-culture with brain Primary neuron cells HNC001 as reduction on virus titre at 5 uM in Vero 76 cells measured after 18 hrs by TCID50-MTT assay; type: functional, organism-based
[5] = tested on: Venezuelan equine encephalitis virus; assay: Antiviral activity against Venezuelan equine encephalitis virus co-culture with brain Primary neuron cells HNC001 as reduction on virus titre at 1 uM in Vero 76 cells measured after 18 hrs by TCID50-MTT assay; type: functional, organism-based
[6] = tested on: Eastern equine encephalitis virus; assay: Antiviral activity against Eastern equine encephalitis virus co-culture with brain Primary neuron cells HNC001 as reduction on virus titre at 1 uM in Vero 76 cells measured after 18 hrs by TCID50-MTT assay; type: functional, organism-based
[7] = Aqueous solubility of compound at pH 7.4 measured after 1460 min by HPLC analysis; type: physicochemical; settings: buffer
How it was run: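 Kinetic solubility was measured in aqueous PBS buffer at pH 7.4.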

[8] = Metabolic stability in CD-1 mouse liver microsomes assessed as half life measured at 60 mins in presence of NADPH by LC-MS/MS analysis; type: ADME, Microsome; settings: 1 h
How it was run: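 Half-life was determined from stability in CD-1 mouse liver microsomes.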

[9] = tested on: Venezuelan equine encephalitis virus; assay: Antiviral activity against Venezuelan equine encephalitis virus infected in African green monkey Vero 76 cells assessed as reduction on virus yield at 5 uM after 18 hrs of post infection; type: functional
[10] = tested on: Eastern equine encephalitis virus; assay: Antiviral activity against eastern equine encephalitis virus infected in African green monkey Vero 76 cells assessed as reduction on virus yield at 5 uM after 18 hrs of post infection; type: functional

| Compound | CC50 (Vero 76) | EC50 [1] | EC50 [2] | Activity [3] | Activity [4] | Activity [5] | Activity [6] | solubility kinetic at 24.33 h [7] | t1/2 [8] | Activity [9] | Activity [10] |
| --- | --- | --- | --- | --- | --- | --- | --- | --- | --- | --- | --- |
| COc1ccc(N2C(=O)c3cc([N+](=O)[O-])ccc3N=C3C2N(C2CCCCC2)CCN3C)cc1 (configuration not stated) | > 30 µM | 7 µM | 6.2 µM |  |  |  |  |  |  |  |  |
| COc1ccc(N2C(=O)c3cc(C#N)cc(-c4ccc(C)nc4)c3N=C3C2N(C)CCN3C)cc1F (racemic) | 23.3 µM | 0.24 µM | 0.16 µM | Active | Active | inactive | inactive | 2 µM (≈ 0.969 µg/mL) | 45 min | 5.2 | 6.9 |
| COc1cccc(N2C(=O)c3cc([N+](=O)[O-])ccc3N=C3C2N(C)CCN3C)c1 (configuration not stated) | > 30 µM | 0.53 µM | 0.5 µM |  |  |  |  |  |  | 2.4 | 5.7 |
| CN1CCN(C)C2C1=Nc1ccc(C#N)cc1C(=O)N2c1ccccc1 (configuration not stated) | > 30 µM | 7 µM | 4.4 µM |  |  |  |  |  |  |  |  |
| COc1ccc(N2C(=O)c3cc([N+](=O)[O-])ccc3N=C3C2N(C)CCN3C)cc1 (configuration not stated) | > 30 µM |  | 0.033 µM | Active | Active |  |  | 0.7 µM (≈ 0.277 µg/mL) | 10 min | 5.5 | 7.9 |
| COc1ccc(N2C(=O)c3cc([N+](=O)[O-])ccc3N=C3[C@@H]2N(C)[C@@H]2CCCC[C@H]2N3C)cc1 | > 30 µM | 4.7 µM | 4.5 µM |  |  |  |  |  |  |  |  |
| COc1ccc(N2C(=O)c3cc(C#N)cc(Br)c3N=C3C2N(C)CCN3C)cc1F (configuration not stated) | > 30 µM | 4.1 µM | 3.2 µM |  |  |  |  |  |  |  |  |
| COc1ccc(N2C(=O)c3cc([N+](=O)[O-])ccc3N=C3[C@H]2N(C)[C@H]2CCCC[C@@H]2N3C)cc1 |  | 5.6 µM | 3.8 µM |  |  |  |  |  |  |  |  |
| COc1ccc(N2C(=O)c3cc(C#N)cc(-c4ccc(C)nc4)c3N=C3[C@H]2N(C)CCN3C)cc1F |  | 0.5 µM | 0.3 µM | Active | Active | inactive | inactive |  |  | 6.1 | 5.2 |
| CN1CCN(C)C2C1=Nc1ccc([N+](=O)[O-])cc1C(=O)N2c1ccc(F)cc1 (configuration not stated) | > 30 µM | 0.15 µM | 0.11 µM |  |  |  |  |  |  | 2.9 | 6.1 |
| COc1ccc(N2C(=O)c3cc([N+](=O)[O-])ccc3N=C3C2N(C)CCN3C)cc1F (configuration not stated) | > 30 µM | 0.048 µM |  | Active | Active |  |  | 0.5 µM (≈ 0.207 µg/mL) | 10 min | 3.7 | 7.7 |
| CN1CCN(C)C2C1=Nc1cc([N+](=O)[O-])ccc1C(=O)N2c1ccccc1 (configuration not stated) | > 30 µM | > 30 µM | > 30 µM |  |  |  |  |  |  |  |  |
| COc1ccc(N2C(=O)c3cc([N+](=O)[O-])ccc3N=C3C2N(Cc2ccccc2)CCN3Cc2ccccc2)cc1 (configuration not stated) | > 30 µM | 19.8 µM | 13.8 µM |  |  |  |  |  |  |  |  |
| CN1CCN(C)C2C1=Nc1ccc([N+](=O)[O-])cc1C(=O)N2c1ccccc1 (configuration not stated) | > 30 µM | 0.12 µM |  |  |  |  |  |  |  | 2.6 | 5.7 |
| CN1CCN(C)C2C1=Nc1ccc(F)cc1C(=O)N2c1ccccc1 (configuration not stated) | > 30 µM | > 30 µM | > 30 µM |  |  |  |  |  |  |  |  |
| COc1ccc(N2C(=O)c3cc(C#N)cc(-c4ccc(C)nc4)c3N=C3[C@@H]2N(C)CCN3C)cc1F | > 30 µM | 0.33 µM | 0.26 µM | Active | Active | inactive | inactive |  |  | 2.7 | 5.9 |
| COc1ccc(N2C(=O)c3cc([N+](=O)[O-])ccc3N=C3C2N(Cc2ccccc2)CCN3C)cc1 (configuration not stated) | > 30 µM | 3 µM | 3.2 µM |  |  |  |  |  |  |  |  |
| COc1ccc(N2C(=O)c3cc(C#N)cc(N4CCOCC4)c3N=C3C2N(C)CCN3C)cc1F (configuration not stated) | > 30 µM | 2.5 µM | 1.9 µM |  |  |  |  |  |  | 2.5 | 4 |
| COc1ccc(N2C(=O)c3cc(C#N)ccc3N=C3C2N(C)CCN3C)cc1 (configuration not stated) | > 30 µM | 4.2 µM | 2.5 µM |  |  |  |  |  |  |  |  |
